These results are taken from the array DNA melting data of Ke et al. (doi:10.1101/2024.01.08.574731).

Series [1] is described as follows: folding enthalpy; higher = less favourable; fluorescence melt of hairpins on a sequencing array, two-state fit. The following applies: sodium 0.088 M. The method, boiled down:
(§1)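 With Cy3 and quencher oligos annealed, library hairpins on a sequenced MiSeq flow cell were imaged for Cy3 fluorescence in 50 mM Na-HEPES pH 8.0, 25 mM NaCl, in 2.5 °C steps up to 60 °C. Melting temperature and folding enthalpy were derived from bootstrapped two-state fits of signals normalised to pre-quench Cy3 and to control constructs. Four replicates were combined by inverse variance, with fitted temperatures raised by 9.35 °C to match UV melts.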

Series [2] is described as follows: melting temperature; fluorescence melt of hairpins on a sequencing array, two-state fit, raised by 9.35 °C to match UV melts. The following applies: sodium 0.088 M. In a few lines: as §1

In the case of GATTGCGAAAGCATATC ((((((....))).))), in series [1], the folding enthalpy was -16.5 kcal/mol. In addition, the Tm in series [2] was 42.9 °C.
The corresponding values for GATTGCGGAAACGCAGTC ((.((((....)))).)) are -25.2 kcal/mol and 49.6 °C.
The corresponding values for GATTGGCGAAAGCCTATC (((.(((....))).))) are -19.8 kcal/mol and 48.8 °C.
The corresponding values for GATTGGGGAAACTCAATC (((((.(....).))))) are -33.5 kcal/mol and 41.9 °C.
In the case of GATTGGGGAAACTCGATC (((.(.(....).).))), in series [1], the folding enthalpy is -15.4 kcal/mol. In series [2], the Tm was 30 °C.
As to GATTGTGGAAACACGATC (((.(((....))).))), the folding enthalpy in series [1] is -31.7 kcal/mol. Also, the Tm in series [2] came out at 48.1 °C.
The corresponding values for GATTTACGAAAGTACATC (((.(((....))).))) are -19.9 kcal/mol and 35.6 °C.
The corresponding values for GATTTACGAAAGTATATC (((.(((....))).))) are -24.2 kcal/mol and 35.6 °C.
The corresponding values for GATTTAGGAAACTAAATC (((((((....))))))) are -42.9 kcal/mol and 48 °C.
With GATTTAGGAAACTAAGTC ((.((((....)))).)), in series [1], the folding enthalpy was -8.37 kcal/mol. The Tm in series [2] turned out to be 29.6 °C.
The corresponding values for GATTTCGCGAAAGCGATC (((..(((....)))))) are -5.88 kcal/mol and 17.8 °C.
The corresponding values for GATTTGCGAAAGCATATC (((.(((....))).))) are -22.9 kcal/mol and 43.1 °C.
The corresponding values for GATTTGGCGAAAGCCATC (((..(((....)))))) are -6.61 kcal/mol and 26.1 °C.
Consider GATTTGGGAAACCAAATC (((((((....))))))), for which, in series [1], the folding enthalpy was -40.9 kcal/mol. The Tm in series [2] is 55 °C.
As for GCAAAACGAAAGTTCTGC (((.(((....))).))), the folding enthalpy in series [1] is -27.8 kcal/mol. Also, in series [2], the Tm was 40.7 °C.
The corresponding values for GCAAAATCGAAAGATTGC (((..(((....)))))) are -20.6 kcal/mol and 38.5 °C.
The corresponding values for GCAAACCGAAAGGTTGC (((.(((....)))))) are -29.1 kcal/mol and 57.2 °C.
The corresponding values for GCAAACGAAAGTTAGTGC ((((((....)))..))) are -19.7 kcal/mol and 32.9 °C.
As to GCAAACGAAAGTTTATGC ((((((....)))..))), the folding enthalpy in series [1] was -17.2 kcal/mol. The Tm in series [2] was 31.9 °C.
The corresponding values for GCAAACGGAAACGTCTGC (((.(((....))).))) are -25.2 kcal/mol and 44.7 °C.
As to GCAAACGGAAACGTTCAC (..((((....))))..), the folding enthalpy in series [1] is -8.17 kcal/mol. The Tm in series [2] worked out at 24.7 °C.
The corresponding values for GCAAACGGAAACGTTCGC ((.((((....)))).)) are -29.7 kcal/mol and 46.4 °C.
With GCAAAGCGAAAGCAATGC (((..((....))..))), the folding enthalpy in series [1] was -12.1 kcal/mol. Moreover, the Tm in series [2] amounted to 34.5 °C.
Turning to GCAAAGCGAAAGCCTTGC ((((.((....)).)))), in series [1], the folding enthalpy was -22.1 kcal/mol. Besides, the Tm in series [2] stood at 53 °C.
Take GCAAAGCGAAAGCGTAGC ((.(.((....)).).)): the folding enthalpy in series [1] is -17.1 kcal/mol. In addition, in series [2], the Tm came out at 55.9 °C.
The corresponding values for GCAAAGCGAAAGCGTGGC ((.(.((....)).).)) are -15.9 kcal/mol and 50.6 °C.
As for GCAAAGCGAAAGCGTTGC ((((.((....)).)))), the folding enthalpy in series [1] is -26.3 kcal/mol. Also, the Tm in series [2] worked out at 65 °C.
The corresponding values for GCAAAGCGAAAGCTAAGC ((..(((....)))..)) are -12.6 kcal/mol and 40.3 °C.
The corresponding values for GCAAAGCGAAAGCTGAGC ((..(((....)))..)) are -18.5 kcal/mol and 55.9 °C.
As for GCAAAGCGAAAGCTGGGC ((..(((....)))..)), in series [1], the folding enthalpy is -18.9 kcal/mol. The Tm in series [2] worked out at 55.6 °C.
The corresponding values for GCAAAGGAAACTTTGC ((((((....)))))) are -31.2 kcal/mol and 55.3 °C.
The corresponding values for GCAAATCGAAAGATATGC (((.(((....))).))) are -29.4 kcal/mol and 45.1 °C.
The corresponding values for GCAAATCGAAAGATCTGC (((.(((....))).))) are -28.3 kcal/mol and 40.4 °C.
Regarding GCAAATCGAAAGATTGC (((.(((....)))))), in series [1], the folding enthalpy was -24 kcal/mol. Besides, in series [2], the Tm amounted to 48.9 °C.
The corresponding values for GCAAATGGAAACACTTGC ((((.((....)).)))) are -31.5 kcal/mol and 33.9 °C.
With GCAACACCGAAAGGTTGC (((..(((....)))))), in series [1], the folding enthalpy was -22.6 kcal/mol. For the same sequence, the Tm in series [2] is 49.8 °C.
With GCAACACGAAAGTGCTGC (((.(((....))).))), in series [1], the folding enthalpy is -48.4 kcal/mol. In addition, in series [2], the Tm was 54.8 °C.
As to GCAACAGCGAAAGCTTGC (((..(((....)))))), the folding enthalpy in series [1] is -19.5 kcal/mol. Also, in series [2], the Tm was 46.6 °C.
The corresponding values for GCAACCGAAAGGTAGTGC ((((((....)))..))) are -20.1 kcal/mol and 41.2 °C.
GCAACCGGAAACGATTGC ((((.((....)).)))): in series [1], the folding enthalpy was -31.5 kcal/mol. In addition, the Tm in series [2] was found to be 47.4 °C.
The corresponding values for GCAACGCGAAAGCCTTGC ((((.((....)).)))) are -21.5 kcal/mol and 47.9 °C.
The corresponding values for GCAACGCGAAAGCGACGC ((..(((....)))..)) are -15.9 kcal/mol and 48.5 °C.
The corresponding values for GCAACGCGAAAGCGCCGC ((..(((....)))..)) are -9.13 kcal/mol and 40.8 °C.
For the sequence GCAACGCGAAAGCGTCGC ((.((((....)))).)), the folding enthalpy in series [1] was -22.2 kcal/mol. Also, in series [2], the Tm stood at 64.7 °C.
The corresponding values for GCAACGCGAAAGCTCTGC (((..((....))..))) are -9.33 kcal/mol and 34.6 °C.
On to GCAACGGCGAAAGCCTGC (((..(((....)))))), for which the folding enthalpy in series [1] is -15.2 kcal/mol. Further, the Tm in series [2] was determined as 47 °C.
The corresponding values for GCAACTGGAAACAGTCGC ((.((((....)))).)) are -33 kcal/mol and 45.9 °C.
The corresponding values for GCAAGACGAAAGTCATGC (((.(((....))).))) are -32.2 kcal/mol and 54.4 °C.
Consider GCAAGAGGAAACTCCTGC (((.(((....))).))), for which, in series [1], the folding enthalpy is -18.2 kcal/mol. In series [2], the Tm is 35.2 °C.
The corresponding values for GCAAGCACGAAAGTGTGC (((..(((....)))))) are -16 kcal/mol and 40.4 °C.
As for GCAAGCGAAAGCTAGTGC ((((((....)))..))), the folding enthalpy in series [1] was -17.8 kcal/mol. Further, the Tm in series [2] is 39.9 °C.
The corresponding values for GCAAGCGGAAACGTTTGC ((((.((....)).)))) are -38.5 kcal/mol and 53.5 °C.
The corresponding values for GCAAGGCCGAAAGGCTGC (((..(((....)))))) are -14.8 kcal/mol and 51.6 °C.
The corresponding values for GCAAGGCGAAAGCATTGC ((((.((....)).)))) are -38.2 kcal/mol and 67.2 °C.
For GCAAGGCGAAAGCCTAGC ((.((((....)))).)), in series [1], the folding enthalpy was -18.4 kcal/mol. In series [2], the Tm came out at 61.7 °C.
The corresponding values for GCAAGGCGAAAGCCTGC (((.(((....)))))) are -19.8 kcal/mol and 66.5 °C.
The corresponding values for GCAAGGCGAAAGCGGTGC (((..((....))..))) are -21.2 kcal/mol and 47.1 °C.
The corresponding values for GCAAGGCGAAAGCGTCGC ((.(.((....)).).)) are -15.4 kcal/mol and 40.7 °C.
As to GCAAGGCGAAAGCTTAGC ((.(.((....)).).)), the folding enthalpy in series [1] was -13.6 kcal/mol. The Tm in series [2] came to 38.8 °C.
The corresponding values for GCAAGGGCGAAAGCCTGC (((..(((....)))))) are -14 kcal/mol and 50.9 °C.
As to GCAAGGGGAAACCCTTAC (.(((((....))))).), the folding enthalpy in series [1] was -14.3 kcal/mol. For the same sequence, the Tm in series [2] was 33.6 °C.
The corresponding values for GCAAGTACGAAAGTATGC (((..(((....)))))) are -19 kcal/mol and 33.4 °C.
The corresponding values for GCAAGTCGAAAGACTGC (((.(((....)))))) are -25.8 kcal/mol and 57.1 °C.
The corresponding values for GCAAGTGAAAACTTGC ((((((....)))))) are -35.4 kcal/mol and 61.5 °C.
For the sequence GCAAGTGCGAAAGCATGC (((..(((....)))))), the folding enthalpy in series [1] is -14 kcal/mol. For the same sequence, in series [2], the Tm was 44.5 °C.
For the sequence GCAAGTGGAAACATTTGC ((((.((....)).)))), in series [1], the folding enthalpy is -29.8 kcal/mol. The Tm in series [2] worked out at 45.9 °C.
The corresponding values for GCAAGTGGAAACGTTTGC ((((..(....)..)))) are -20.4 kcal/mol and 34.4 °C.
The corresponding values for GCAATACGAAAGTATGC (((.(((....)))))) are -29.4 kcal/mol and 50.6 °C.
In the case of GCAATAGCGAAAGCTTGC (((..(((....)))))), in series [1], the folding enthalpy was -24.7 kcal/mol. In series [2], the Tm is 48.7 °C.
The corresponding values for GCAATAGGAAACTACTGC (((.(((....))).))) are -14.5 kcal/mol and 29.8 °C.
The corresponding values for GCAATCGAAAGATATGC ((((((....))).))) are -21.1 kcal/mol and 36.3 °C.
The corresponding values for GCAATCGAAAGATGGTGC ((((((....)))..))) are -21.2 kcal/mol and 36.3 °C.
For the sequence GCAATCGAAAGATTTGC ((((((....))).))), in series [1], the folding enthalpy is -27.6 kcal/mol. For the same sequence, the Tm in series [2] came out at 44.2 °C.
